Compound activity: PubChem BioAssay, several laboratories
Calb biofilm kill = mixture kills Candida albicans biofilm cells; C. albicans biofilm persisters + clotrimazole, fluorescence viability; primary screen in compound mixtures of four per well; inhibition, % at 7.6 µM; 120,000 compounds, 0.02% hits;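 active = inhibition above 30.3% in the primary screen of four-compound pools, then above 30% when the compound was retested; inconclusive = passed the primary limit but could not be retested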;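 note: compounds exposed to preformed 24 h biofilms for 48 h; 0% = untreated biofilm control and 100% = clotrimazole plus chlorhexidine kill blank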
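Test system: C. albicans CAF4-2 wild-type biofilms; buffer or medium: RPMI/MOPS medium, pH 7.0; schedule: 24 h biofilm formation, then 48 h compound exposure, 37 °C; detection: Alamar Blue fluorescence; measure: percent inhibition of biofilm viability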
Pf gametocyte = inhibitors of late stage P. falciparum gametocyte viability; 150,000 compounds, 0.065% hits; inhibition, % at 10.9 µM; P. falciparum stage V gametocytes, ATP luminescence, 24 h;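 active = inhibition above the mean plus 3 SD of compounds within the control limits, set per campaign, cut at about 38% in these data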;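 note: 0% = DMSO wells and 100% = medium only without gametocytes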
ROMK primary = modulates human ROMK potassium channel activity. Tet-inducible ROMK, thallium flux fluorescence; actives lie on both sides. AID 1918. B-score at 10 µM. 130,000 compounds, 2% hits;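 active = signal ratio slope over the read window, or its plate-corrected B-score, at least 3 SD from the plate mean, either direction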;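 note: B-score of the F/F0 ratio slope over 7 to 12 s after thallium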
Target sequence (P48048 whole entry, looked up): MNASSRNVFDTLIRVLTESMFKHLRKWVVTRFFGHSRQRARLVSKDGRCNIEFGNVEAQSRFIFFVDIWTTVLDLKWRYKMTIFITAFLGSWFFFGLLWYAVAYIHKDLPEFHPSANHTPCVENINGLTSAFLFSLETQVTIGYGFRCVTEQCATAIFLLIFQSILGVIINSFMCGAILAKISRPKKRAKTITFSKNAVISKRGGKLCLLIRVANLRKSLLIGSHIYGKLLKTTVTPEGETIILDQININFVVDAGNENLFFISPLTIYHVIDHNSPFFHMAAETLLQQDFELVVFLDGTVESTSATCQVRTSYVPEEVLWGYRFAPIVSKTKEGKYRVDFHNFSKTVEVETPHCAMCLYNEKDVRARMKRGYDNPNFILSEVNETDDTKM
ROMK hit retest = human ROMK channel modulation, retest confirmation; shares compounds with ROMK primary; ROMK thallium flux, fluorescence ratio; stronger effect = lower value; normalized thallium flux (F/F0 slope) at 10 µM; 3,000 compounds, 54% hits;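 active = Flux at 10 µM at least 3 SD below or above vehicle control mean in one or both replicates; inconclusive = no clear call, values can overlap the other calls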
* = called active by the depositor; ? = inconclusive; / = not tested or not shown. Many of the other results were omitted from the sample, so hits are more common in it than they were.

SMILES	Calb biofilm kill	Pf gametocyte	ROMK primary	ROMK hit retest
CC1CN(C(=O)c2cc3c(s2)CCC3)CC(C)O1 (centres undefined)	/	/	/	0.0856
COc1ccc(CCNC(=O)CN(c2cc([N+](=O)[O-])ccc2OC)S(C)(=O)=O)cc1OC	13.9	/	1.34	/
CN(Cc1ccccc1)C1CCN(Cc2ccccc2[N+](=O)[O-])CC1	/	8.9	/	/
CC(=Nc1cccc(O)c1)c1sc2ccccc2c1O	/	1.1	-2.43*	0.0582*
CCC1Nc2ncnc(N3CCCCC3)c2N(Cc2ccc(OC)cc2)C1=O (centres undefined)	/	-6.7	/	/
COc1cc(/C=C(\NC(C)=O)C(=O)Nc2cccc(O)c2)ccc1OC(C)=O	12.9	/	/	/
CC(O)c1nc2ccccc2n1CCOc1ccccc1 (centres undefined)	7.0	/	-1.22	/
Nc1ccc2c(c1)C(=O)C(=O)c1ccccc1-2	/	1.3	-5.62*	0.037*
CC(C)C[C@H](NC(=O)OC(C)(C)C)C(=O)N[C@@H](CO)[C@H](O)[C@@H]1C[C@@H]1C(=O)N1CCCC1	/	-5.5	/	/
O=C(NN=C1CCCCCC1)c1ccc2c(c1)OCO2	-1.0	12.8	0.914	/
CCOc1ccc2c(c1)S/C(=C\c1cccs1)C(=O)N2	19.0	13.4	/	/
CCOC(=O)c1cnc2ccc(OCC)cc2c1NCc1ccccc1	11.8	-5.9	0.115	/
COc1ccc(NC(=O)C2CC3CCC2C3)c(OC)c1 (centres undefined)	/	-10.0	/	/
CC1(C)CC(=O)/C(=C(\O)Cc2ccccc2)C(=NCCCCCC(=O)O)C1	10.0	/	/	/
COC(=O)c1ccccc1C(=O)N(c1ccccc1)c1ccccc1	/	-9.4	/	/
COc1ccc(CCNC(=O)CN(c2cccc([N+](=O)[O-])c2)S(C)(=O)=O)cc1OC	10.7	9.7	-0.0473	0.0818
NC(c1ccccc1)c1ccncc1 (centres undefined)	/	8.6	/	/
COC(=O)c1c(C)oc2ccc(NS(=O)(=O)c3cccs3)cc12	/	-21.9	-4.01*	?
Cc1cccc(C(=O)N2CCC(=O)N(C(COCc3cccc(Cl)c3)Cc3ccccc3)CC2)c1 (centres undefined)	1.4	14.4	-3.69*	0.0557*
O=C(COC(=O)c1cc(-c2ccc(F)cc2)nc2ccccc12)NCC1CCCO1 (centres undefined)	18.0	11.5	-4.36*	0.0658*
COc1ccc(C(=O)NNC(=O)C2CCCN(C3CC(=O)N(c4ccccc4)C3=O)C2)cc1 (centres undefined)	8.8	16.4	-1.05	/
CCn1ncc(/C=N\NC(=O)c2ccc3c(c2)c(C)c(C)n3Cc2ccccc2)c1C	/	/	0.924	/
CCOc1ccc(C2C=C(c3ccc(F)cc3)Nc3ncnn32)cc1 (centres undefined)	/	/	-0.488	/
CSc1nnc(CNS(=O)(=O)c2ccc(Cl)cc2)n1C	17.7	-11.9	-0.0936	/
CCN(CC)CCN(C(=O)CCOc1ccccc1)c1nc2ccc(F)cc2s1	7.4	4.5	-0.496	/
SMILES	Calb biofilm kill	Pf gametocyte	ROMK primary	ROMK hit retest
Cn1nc(-c2ccccc2)c(N2CCCCC2)cc1=O	4.6	15.2	0.0187	/
O=c1c2ccccc2nc(/C=C/c2ccc([N+](=O)[O-])o2)n1CCCO	/	-23.5	-3.06*	0.0523*
O=C(/C=C\Nc1ccc2c(c1)OCO2)c1ccc2c(c1)OCO2	18.4	-12.6	/	0.059*
CC(=O)NC(=S)Nc1ccc2oc(=O)ccc2c1	-3.9	10.0	/	/
COc1ccc(OC)c(C(=O)c2coc3ccc(OCC(=O)O)cc23)c1	/	-5.9	2.81*	0.0703
CCOC(=O)c1c2ccccc2[n+]([O-])n1[C@@H](C)C(N)=O	/	22.3	/	/
Cc1cc(Cl)n2ncc(-c3ccccc3)c2n1	18.1	-22.4	/	0.0628*
COC(=O)/C=C1/SC(=NC(=O)c2ccc(Cl)cc2)NC1=O	/	9.7	/	/
N#CC(C#N)=C1C=CC=CN1/C(=C\c1ccccc1)C(=O)c1cccs1	10.7	/	/	0.0567*
COC(=O)/C(=C\c1cc(OC)c(OC)c(OC)c1)c1nc2ccccc2[nH]1	14.5	-9.3	-1.84	/
Cc1ccc(S(=O)(=O)N(C)C)cc1NC(=O)c1cc(C(C)(C)C)nn1Cc1ccccc1	19.4	5.9	/	/
O=C(CN1CCN(Cc2ccccc2)CC1)N1CCCCCC1	13.0	19.0	0.173	/
Cc1nc(N)nc(N)c1/C=C/C(C)(C)c1ccc(Cl)cc1	5.1	/	-3.82*	0.0639*
Cc1ccccc1NC(=S)N(Cc1ccccc1)Cc1cccnc1	3.2	-17.0	-0.641	/
CN(C)C(=O)c1cccc(-c2csc(N3CCC(C(N)=O)CC3)n2)c1	/	31.4	/	/
CC(=O)Nc1sc(N/N=C/c2ccc(O)cc2)nc1-c1ccc(C)cc1	17.8	-13.6	/	/
Cc1cccc(C)c1NC(=O)c1ccc(-c2ccc(Cl)cc2Cl)o1	/	/	-2.93*	0.052*
CCCCCCCN1CCN=C1N(C)C	/	-13.1	/	/
COC(=O)c1[nH]c2ccc(Cl)cc2c1NC(=O)CCN1CCN(C2CCCCC2)CC1	/	/	-1.17	/
O=c1c2ccccc2nnn1COc1ccc(Cl)cc1Br	6.8	15.0	-0.645	/
CN(CCOc1ccc(Cl)cc1)c1ccc(S(=O)(=O)N2CCCCC2)cn1	/	-7.4	-4.39*	?
COCCNC(=O)/C(C#N)=C/c1cccc(NC(=O)c2ccccc2Cl)c1	15.2	-11.1	/	0.0469*
Cc1ccccc1NC(=O)c1ccc(-c2ccc(Cl)cc2Cl)o1	/	14.8	0.129	/
C#CC[N+]1(CC#Cc2ccccc2)CCOCC1	/	-2.4	/	/
CC(C)(C)OC(=O)NCc1ccc(CNC(=O)c2nc[nH]c2C(=O)N2CCN(c3ccccc3)CC2)cc1	/	-12.7	/	/
SMILES	Calb biofilm kill	Pf gametocyte	ROMK primary	ROMK hit retest
O=C(c1ccc(Cl)c(Cl)c1)N1CCC(=O)N(C(COCc2cccc(Cl)c2)Cc2ccccc2)CC1 (centres undefined)	19.8	/	-1.12	/
CCC(C)C(=O)Nc1nccs1 (centres undefined)	3.4	20.6	/	/
CC(=O)Nc1nc(=O)c2ccccc2s1	/	-21.6	0.275	/
COc1ccc(Cc2nnc(NC(=O)c3ccccc3F)s2)cc1	/	14.4	/	/
CC(=O)c1cc(-c2ccccc2)n(CC(=O)Nc2cccc(C)c2)c1C	4.7	/	-0.97	/
CCOC(=O)c1c(C)[nH]c(C(=O)COC(=O)c2ccc(O)cc2O)c1C	7.9	-18.8	/	0.0776
COc1cccc(-c2nc(NCCN3CCOCC3)c3ccccc3n2)c1O	/	4.5	-0.844	/
CN(Cc1ccccc1)C(=O)c1ccccc1-c1ccccc1	10.3	11.7	0.753	/
COc1ccc(C(=O)Nc2cc(C(C)=O)c(/C=C/N(C)C)oc2=O)cc1	/	14.2	/	0.0368*
O=C(c1cc(Sc2cccc(Cl)c2)nc2ccccc12)N1CCN(c2ccccn2)CC1	16.4	3.1	-0.817	0.0777
Cc1ccc(-c2nc3c(c(=O)[nH]c(=O)n3CC(C)C)n2CC(C)C)cc1[N+](=O)[O-]	3.4	-3.0	-3.61*	0.056*
Cc1ccccc1N1CCN(S(=O)(=O)CC23CCC(CC2=O)C3(C)C)CC1 (centres undefined)	/	-1.6	/	/
Cc1cc(OCC(=O)c2cccc(C(F)(F)F)c2)n2cnnc2n1	17.3	18.3	/	/
COc1cc(C(=O)Nc2ccc3c(c2)CCN3C(C)=O)cc(OC)c1OC	2.4	-19.6	4.46*	0.0794
Cc1[nH]nc(SCC(=O)NCc2ccccc2)c1[N+](=O)[O-]	12.1	/	-2.3*	0.0741
COc1cccc(NC(=O)c2ccc(CN3CCN(c4ccccc4)CC3)cc2)c1	/	-24.9	-1.44	/
